From PMC3159890 (Frontiers in Pharmacology, 2011)

How the values were obtained:
Assay type in all cases: cell-based
[1] = molecular target: wild-type CFTR (Homo sapiens, UniProt P13569); experiment: iodide efflux in NuLi-1 cells
Method in brief: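 NuLi-1 cells (non-CF human bronchial epithelium, wild-type CFTR) cultured on collagen type VI-coated flasks in BEGM at 37°C, 5% CO2, media changed every 2 days, and seeded in 24-well plates. Iodide efflux stimulated by forskolin 10 μM plus test compound 100 μM. CFTR-inh172 10 μM was present in loading solution and efflux buffer.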

[2] = molecular target: T1, wt-CFTR (Homo sapiens, UniProt P13569); experiment: whole-cell patch-clamp on wt-CFTR-CHO cells
Method in brief: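 CHO cells stably expressing wt-CFTR, kept in α-MEM-GlutaMAX with 7% FBS and 100 μM methotrexate, were plated in 35-mm dishes. Whole-cell currents sampled at 3 kHz. Holding potential −40 mV, with pulses −100 to +100 mV in 20 mV steps. Capacitance obtained from a 10 mV hyperpolarization; currents normalized per pF. Stimulation with forskolin 1 μM plus test compound 10 μM. Time course: amplitude at +40 mV plotted every 10 s.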

[3] = molecular target: F508del-CFTR (Homo sapiens, UniProt P13569, DEL508-508); experiment: iodide efflux in CuFi-1 cells
Method in brief: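 CuFi-1 cells (F508del/F508del, CF bronchial epithelium) grown on collagen type VI-coated flasks in BEGM at 37°C, 5% CO2, media renewed every 2 days, then seeded in 24-well plates. F508del-CFTR rescued by 24 h at 27°C or 24 h at 37°C with miglustat. Iodide efflux stimulated by forskolin 10 μM plus test compound 100 μM. Chloride transport inhibitors, when used, were present in loading solution and efflux buffer.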

[4] = system: wt-CFTR-CHO cells; experiment: MTT cytotoxicity assay; conditions: 100 μM, 24 h
Method in brief: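 wt-CFTR-CHO cells in α-MEM-GlutaMAX with 7% FBS and 100 μM methotrexate, exposed 24 h at 37°C to 100 μM test compound; MTT done the next day. PBS wash, then MTT (0.5 mg/ml in PBS) for 4 h at 37°C. Formazan dissolved in DMSO; OD read at 570 nm against 630 nm reference. Mean of three replicates, as percentage of control.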

[5] = molecular target: T1, wt-CFTR; experiment: iodide efflux in wt-CFTR-CHO cells
Method in brief: (§1)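 Stably transfected CHO cells (wt-CFTR or G551D-CFTR, methotrexate-selected) seeded in 24-well plates and loaded with 125I; efflux sampled robotically. Rate k = ln(125It1/125It2)/(t1–t2); response = kpeak − kbasal (min−1). Concentration-response curves expressed as percentage of maximal activation. Chloride transport inhibitors, when used, were present in both loading and efflux buffers.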

[6] = system: cAMP levels in wt-CFTR-CHO cells; experiment: cAMP-Screen ELISA determination of cAMP; conditions: RP193 100 μM alone or with forskolin 1 μM, 10 min
Method in brief: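 wt-CFTR-CHO cells incubated with agents for 10 min at 37°C. Reactions then stopped and intracellular cAMP quantified by cAMP-Screen ELISA, following the kit instructions.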

[7] = system: CHO-K1; experiment: whole-cell patch-clamp on CHO-K1 cells; conditions: forskolin 1 μM; RP193 10 μM
Method in brief: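 Whole-cell clamp, seals 5–10 GΩ. Pipette (mM): Cs-aspartate/CsCl, 1 EGTA, 10 TES, 3 MgATP, pH 7.2. Bath (mM): 145 NaCl, 4 CsCl, 1 CaCl2, 1 MgCl2, 10 glucose, 10 TES, pH 7.4. Held at −40 mV, stepped −100 to +100 mV in 20 mV increments; sampled at 3 kHz. Currents normalised to capacitance (pA/pF); time course read at +40 mV every 10 s.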

[8] = molecular target: T1, wt-CFTR; experiment: single-channel cell-attached patch-clamp on wt-CFTR-CHO cells
Method in brief: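 Cell-attached single-channel recordings on wt-CFTR-CHO cells at room temperature, seals 10–20 GΩ. Bath received forskolin 1 μM, then test compound 10 μM. Pipette (mM): 150 NaCl, 2 MgCl2, 10 TES, pH 7.4. Bath (mM): 145 NaCl, 4 KCl, 2 MgCl2, 10 TES, pH 7.4. Sampled at 3 kHz, filtered at 100 Hz (eight-pole Bessel). Potential = bath minus pipette.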

[9] = molecular target: G551D-CFTR (Homo sapiens, UniProt P13569, G551D); experiment: iodide efflux in G551D-CFTR-CHO cells
Method in brief: as §1

[10] = system: primary cultures of human bronchial epithelial cells (HBEC); experiment: Ussing chamber short-circuit current in primary HBEC cultures; conditions: amiloride 10 μM, luminal bath
Method in brief: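 Primary non-CF bronchial epithelial cells (three lung-resection donors), enzymatically isolated, grown to confluence on permeable collagen supports. Mounted in Ussing chambers in KBR at 37°C, gassed 95% O2-5% CO2. After 20–30 min equilibration and 10 min basal: amiloride 10 μM apical, forskolin 1 μM both sides, test compound basolateral, with 10–15 min stabilisation between additions. ΔIsc = plateau minus pre-addition value; Rt from +2 mV pulses every 90 s.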

O=C(O)c1ccc(/C=C2\SC(=S)N(c3cccc(C(F)(F)F)c3)C2=O)cc1 [CFTR-inh172, reference compound]
inhibition of RP193-stimulated iodide efflux in NuLi-1 cells ([1]; CFTR-inh172 10 μM): abolished | whole-cell current amplitude at +40 mV after inhibitor ([2]; CFTR-inh172 10 μM added after fsk 1 μM + RP193 10 μM): 8.2 ± 5.2 pA/pF | inhibition of RP193-induced iodide efflux in CuFi-1 cells ([3]; miglustat-treated cells, CFTRinh-172 10 μM, data not shown): fully inhibited

CCCCc1c(-c2ccc(O)cc2)[nH]c2nccnc12 [RP107, 7-n-butyl-6-(4-hydroxyphenyl)[5H]-pyrrolo[2,3-b]pyrazine]
cytotoxicity (cell viability, MTT) [4]: significantly higher cytotoxicity compared to the control conditions

Br.CCCCc1c(-c2cccc(O)c2)[nH]c2nccnc12 [RP146, 7-n-Butyl-6-(3-hydroxyphenyl)-5H-pyrrolo[2,3-b]pyrazine hydrobromide]
cytotoxicity (cell viability, MTT) [4]: significantly higher cytotoxicity compared to the control conditions | EC50 [5]: 97 µM

Br.CCCCc1c(-c2ccccc2O)[nH]c2nccnc12 [RP173, 7-n-Butyl-6-(2-hydroxyphenyl)-5H-pyrrolo[2,3-b]pyrazine hydrobromide]
cytotoxicity (cell viability, MTT) [4]: significantly higher cytotoxicity compared to the control conditions

CCCCc1c(-c2ccc(F)cc2)[nH]c2nccnc12 [RP185, 7-n-butyl-6-(4-fluorophenyl)-5H-pyrrolo[2,3-b]pyrazine]
cytotoxicity (cell viability, MTT) [4]: not cytotoxic | EC50 [5]: 78 µM

CCCCc1c(-c2ccccc2F)[nH]c2nccnc12 [RP193, 7-n-butyl-6-(2-fluorophenyl)-5H-pyrrolo[2,3-b]pyrazine]
dependence of CFTR potentiation on intracellular cAMP levels [6]: independent of intracellular cAMP levels | stimulation of iodide efflux in NuLi-1 cells ([1]; RP193 100 μM in presence of forskolin 10 μM): stimulated CFTR in NuLi-1 cells | cytotoxicity (cell viability, MTT) [4]: not cytotoxic | stimulation of CFTR-dependent iodide efflux ([5]; RP193 100 μM without forskolin, wt-CFTR-CHO cells): no stimulation of CFTR activity | time to significant increase of the whole-cell current ([2]; RP193 10 μM in presence of forskolin 1 μM): 5 to 7 min | whole-cell current amplitude at +40 mV ([2]; RP193 10 μM in the presence of 1 μM fsk): 113.8 ± 15.1 pA/pF | effect on whole-cell current in CHO-K1 [7]: no effect | stimulation of iodide efflux in CuFi-1 cells ([3]; cells 24 h at 27°C, RP193 100 μM in presence of forskolin 10 μM): iodide efflux significantly higher than with forskolin alone | stimulation of iodide efflux in CuFi-1 cells ([3]; cells cultivated at 37°C, RP193 100 μM + forskolin 10 μM): did not stimulate iodide efflux | stimulation of iodide efflux in CuFi-1 cells ([3]; cells non-treated with miglustat): no effect | single-channel CFTR activity, cell-attached ([8]; RP193 10 μM in bath, in presence of forskolin 1 μM): progressive and sustained CFTR activity was recorded | average unitary conductance ([8]; forskolin 1 μM + RP193 10 μM, n = 4): 8.1 ± 0.0 pS | stimulation of iodide efflux in G551D-CFTR-CHO cells ([9]; RP193 10 μM in presence of forskolin 10 μM, n = 4): stimulated an efflux | stimulation of iodide efflux in G551D-CFTR-CHO cells ([9]; RP193 alone, not shown): did not have any effect

N=C(N)NC(=O)c1nc(Cl)c(N)nc1N [amiloride]
change in Isc [10]: −29.5 ± 4.5 μA/cm^2

C=C[C@@]1(C)CC(=O)[C@]2(O)[C@@]3(C)[C@@H](O)CCC(C)(C)[C@@H]3[C@H](O)[C@H](OC(C)=O)[C@@]2(C)O1 [forskolin, reference compound]
whole-cell current amplitude at +40 mV ([2]; forskolin 1 μM alone): 18.4 ± 6.2 pA/pF | effect on whole-cell current in CHO-K1 [7]: no effect | stimulation of iodide efflux in G551D-CFTR-CHO cells ([9]; forskolin 10 μM alone, compared to basal state): No significant stimulation
